# Legend:
# Assay type in all cases: functional
# [1] = system: Enterococcus faecium; test: Antibacterial activity against Enterococcus faecium NCTC 7171 incubated for 16 to 20 hrs by microdilution method
# How it was run: (§1)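 CLSI broth microdilution. 2-fold serial dilutions were made in cation-adjusted Mueller–Hinton broth, with 5% lysed horse blood added for Streptococcus strains, in triplicate. Inoculum 5×10^5 CFU/mL. Plates incubated 36 °C for 16–20 h. MIC taken as the lowest concentration visibly inhibiting growth.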
# [2] = system: Klebsiella pneumoniae; test: Antibacterial activity against Klebsiella pneumoniae ATCC 700603 incubated for 16 to 20 hrs by microdilution method; how it was run: as §1
# [3] = system: Acinetobacter baumannii; test: Antibacterial activity against Acinetobacter baumannii ATCC 17961 incubated for 16 to 20 hrs by microdilution method; how it was run: as §1
# [4] = system: Pseudomonas aeruginosa; test: Antibacterial activity against Pseudomonas aeruginosa […] incubated for 16 to 20 hrs by microdilution method; how it was run: as §1
# [5] = system: Escherichia coli; test: Antibacterial activity against Escherichia coli ATCC 25922 incubated for 16 to 20 hrs by microdilution method; how it was run: as §1
# [6] = system: Klebsiella aerogenes; test: Antibacterial activity against Enterobacter aerogenes ATCC 35029 incubated for 16 to 20 hrs by microdilution method; how it was run: as §1
Compound,MIC [1],MIC [2],MIC [3],MIC [4],MIC [5],MIC [6]
O=C(NCCO)c1cccc(-n2c(/C=C/c3ccc(F)cc3)nc3ccccc3c2=O)c1,≥ 8 µg/mL,≥ 16 µg/mL,≥ 16 µg/mL,≥ 16 µg/mL,≥ 16 µg/mL,≥ 16 µg/mL
O=c1c2ccccc2nc(/C=C/c2cccc([N+](=O)[O-])c2)n1-c1cccc(O)c1,≥ 8 µg/mL,≥ 16 µg/mL,≥ 16 µg/mL,≥ 16 µg/mL,≥ 16 µg/mL,≥ 16 µg/mL
N#Cc1ccc(/C=C/c2nc3ccccc3c(=O)n2-c2cccc([N+](=O)[O-])c2)cc1,≥ 8 µg/mL,≥ 16 µg/mL,≥ 16 µg/mL,≥ 16 µg/mL,≥ 16 µg/mL,≥ 16 µg/mL
Cc1ccc(/C=C/c2nc3ccccc3c(=O)n2-c2cccc(O)c2)cc1,≥ 8 µg/mL,≥ 16 µg/mL,≥ 16 µg/mL,≥ 16 µg/mL,≥ 16 µg/mL,≥ 16 µg/mL
O=c1c2ccccc2nc(/C=C/c2ccc([N+](=O)[O-])cc2)n1-c1cccc(O)c1,≥ 8 µg/mL,≥ 16 µg/mL,≥ 16 µg/mL,≥ 16 µg/mL,≥ 16 µg/mL,≥ 16 µg/mL
N#Cc1ccc(/C=C/c2nc3cc(N)ccc3c(=O)n2-c2cccc(C(=O)O)c2)cc1,≥ 8 µg/mL,≥ 16 µg/mL,≥ 16 µg/mL,≥ 16 µg/mL,≥ 16 µg/mL,≥ 16 µg/mL
O=c1c2cc(O)ccc2nc(/C=C/c2ccc(F)cc2)n1-c1cccc(O)c1,≥ 8 µg/mL,≥ 16 µg/mL,≥ 16 µg/mL,≥ 16 µg/mL,≥ 16 µg/mL,≥ 16 µg/mL
O=C(O)c1cccc(-n2c(/C=C/c3ccc(F)c(F)c3)nc3ccccc3c2=O)c1,≥ 8 µg/mL,≥ 16 µg/mL,≥ 16 µg/mL,≥ 16 µg/mL,≥ 16 µg/mL,≥ 16 µg/mL
O=c1c2ccccc2nc(/C=C/C2CCCCC2)n1-c1cccc(O)c1,≥ 8 µg/mL,≥ 16 µg/mL,≥ 16 µg/mL,≥ 16 µg/mL,≥ 16 µg/mL,≥ 16 µg/mL
CC(=O)OCC#Cc1ccc(/C=C/c2nc3ccccc3c(=O)n2-c2cccc(C(=O)O)c2)cc1,≥ 8 µg/mL,≥ 16 µg/mL,≥ 16 µg/mL,≥ 16 µg/mL,≥ 16 µg/mL,≥ 16 µg/mL
O=c1c2ccccc2nc(/C=C/c2ccc(F)cc2)n1-c1cccc([N+](=O)[O-])c1,≥ 8 µg/mL,≥ 16 µg/mL,≥ 16 µg/mL,≥ 16 µg/mL,≥ 16 µg/mL,≥ 16 µg/mL
O=c1c2ccccc2nc(/C=C/c2ccc([N+](=O)[O-])cc2)n1-c1ccc(O)cc1,≥ 8 µg/mL,≥ 16 µg/mL,≥ 16 µg/mL,≥ 16 µg/mL,≥ 16 µg/mL,≥ 16 µg/mL

# Next, values leading:
MIC [1],MIC [2],MIC [3],MIC [4],MIC [5],MIC [6],Compound
≥ 8 µg/mL,≥ 16 µg/mL,≥ 16 µg/mL,≥ 16 µg/mL,≥ 16 µg/mL,≥ 16 µg/mL,N#Cc1ccc(/C=C/c2nc3ccccc3c(=O)n2-c2cccc(C(=O)NCCC(=O)O)c2)cc1
≥ 8 µg/mL,≥ 16 µg/mL,≥ 16 µg/mL,≥ 16 µg/mL,≥ 16 µg/mL,≥ 16 µg/mL,COc1ncccc1CNc1cccc(-n2c(/C=C/c3ccc(C#N)cc3)nc3ccccc3c2=O)c1
≥ 8 µg/mL,≥ 16 µg/mL,≥ 16 µg/mL,≥ 16 µg/mL,≥ 16 µg/mL,≥ 16 µg/mL,N#Cc1ccc(/C=C/c2nc3ccccc3c(=O)n2-c2cccc(C(=O)NCc3cccnc3)c2)cc1
≥ 8 µg/mL,≥ 16 µg/mL,≥ 16 µg/mL,≥ 16 µg/mL,≥ 16 µg/mL,≥ 16 µg/mL,COC(=O)Cc1ccc(/C=C/c2nc3ccccc3c(=O)n2-c2cccc(C(=O)O)c2)cc1
≥ 8 µg/mL,≥ 16 µg/mL,≥ 16 µg/mL,≥ 16 µg/mL,≥ 16 µg/mL,≥ 16 µg/mL,N#Cc1ccc(/C=C/c2nc3ccncc3c(=O)n2-c2cccc(C(N)=O)c2)cc1
≥ 8 µg/mL,≥ 16 µg/mL,≥ 16 µg/mL,≥ 16 µg/mL,≥ 16 µg/mL,≥ 16 µg/mL,N#Cc1ccc(/C=C/c2nc3ccncc3c(=O)n2-c2cccc(O)c2)cc1

# Reference: ChEMBL document CHEMBL3817745, “Structure-Activity Relationship for the 4(3H)-Quinazolinone Antibacterials” (J Med Chem, 2016)
